High-throughput results as filed in PubChem BioAssay.
Most compounds without a hit are left out; they make up all but 1.2% or so of the library.
FN deposit inh: inhibitors of fibronectin matrix deposition, primary screen, AH1F cells, Alexa488-fibronectin fluorescence, plate reader; inhibition, % at 12.6 µM; 350,000 tested, 0.086% active; AH1F fibroblasts, overnight;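 active means mean inhibition across replicates of 30% or more, regardless of how many single replicates reach that level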
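Schedule: 1 h cell adhesion before compound, then overnight fibronectin incubation; test system: AH1F fibroblast monolayer depositing Alexa488-labelled fibronectin into matrix; quantity: 10000 AH1F cells per well; probe or stimulus: fluorescent fibronectin at 24 nM final; signal: fluorescence, ex 485 nm, em 525 nm; evaluation: percent inhibition as loss of matrix-bound fibronectin fluorescence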
RAD54 branch: inhibitors of human RAD54 branch migration, primary screen, biochemical, fluorescence, single point; DNA repair and recombination protein RAD54-like (Homo sapiens), Q92698; 360,000 tested, 0.14% active; RAD54 Holliday junction branch migration, FAM/BHQ fluorescence; inhibition, % at 10.4 µM;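 active means mean normalized replicate activity at least 40 and at least half of replicates scoring 40 or more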;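 further: inhibitors cause a drop in the FAM fluorescence signal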
NSD2 HMT inh: NSD2 histone methyltransferase inhibitors, primary screen, biochemical, AlphaScreen, single concentration, set 2 | NSD2 peptide methylation, 120 min | 310,000 tested, 0.54% active | inhibition, % at 12.5 µM | Histone-lysine N-methyltransferase NSD2 (Homo sapiens), O96028; in the data active means inhibition above about 50%
RAD52 inh: RAD52 DNA annealing inhibitors, primary screen, biochemical, FRET, single point, set 2. AID 651710, 2012. 360,000 tested, 0.46% active. DNA repair protein RAD52 homolog (Homo sapiens), P43351. inhibition, % at 18.7 µM. recombinant RAD52 DNA annealing, FRET fluorescence;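 active means every replicate showing at least 50% inhibition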
Target sequence (P43351 whole entry, looked up): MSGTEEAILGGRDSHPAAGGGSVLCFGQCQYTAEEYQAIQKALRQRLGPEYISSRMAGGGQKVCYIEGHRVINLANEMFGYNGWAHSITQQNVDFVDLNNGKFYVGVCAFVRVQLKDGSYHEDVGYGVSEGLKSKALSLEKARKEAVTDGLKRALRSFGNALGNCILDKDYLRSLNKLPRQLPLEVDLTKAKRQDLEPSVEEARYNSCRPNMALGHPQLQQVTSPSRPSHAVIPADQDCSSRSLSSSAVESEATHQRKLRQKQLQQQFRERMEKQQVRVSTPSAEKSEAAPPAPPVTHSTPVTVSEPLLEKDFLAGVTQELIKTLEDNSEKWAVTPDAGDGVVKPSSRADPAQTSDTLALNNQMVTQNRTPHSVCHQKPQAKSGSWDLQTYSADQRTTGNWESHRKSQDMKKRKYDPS
MLL AF4-AF9 inh: inhibitors of AF4 peptide binding to AF9, primary screen, biochemical, AlphaScreen, biotin-AF4 peptide, FLAG-AF9, single point. Protein AF-9 (Homo sapiens), P42568. inhibition, % at 10 µM. 350,000 tested, 0.47% active. AID 651704, 2012;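 active means every replicate reaching a set inhibition limit, whatever the replicate mean, cut at about 25% in these data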
Glyco luc inh: increase of ERlucT glycosylation luciferase signal, primary screen, N-linked glycosylation inhibitor project, D54 ERlucT cells, luminescence, set 2 | reporter increase, % at 12.5 µM | D54 ERlucT glycosylation luciferase reporter, 24 h; percent of 100 nM tunicamycin response | AID 588692, 2011 | 360,000 tested, 0.23% active;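 active means mean luciferase reporter signal, scaled so untreated is 0 and the glycosylation-blocking control 100, at or above a set limit in every replicate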;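 further: luciferase carries N-glycosylation sites so blocking glycosylation raises the light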
AlphaScreen art: AlphaScreen signal interference with preloaded methylated product, dose response, artefact control for NSD2 inhibitor project, biochemical, cherry-picked samples; shares compounds with NSD2 HMT inh; 1,500 tested, 9.4% active; AlphaScreen artifact counterscreen, preloaded methylated H4 peptide; AC35, µM (series often up to 10 µM); AID 1053174, 2014; call rule not given here
A number is an active result; n = inactive; x = no result given.

SMILES	FN deposit inh	RAD54 branch	NSD2 HMT inh	RAD52 inh	MLL AF4-AF9 inh	Glyco luc inh	AlphaScreen art
CO[C@H](CN(C)S(=O)(=O)c1ccccc1)[C@@H](C)CN(Cc1ccccc1Cl)[C@H](C)CO	n	n	x	n	n	x	x
Cc1cccc(Nc2nc(N3CCN(C)CC3)nc(N)c2[N+](=O)[O-])c1	n	x	n	n	n	n	x
OCCN1CCN(c2cc(-c3ccc(CO)cc3)nc3ccnn23)CC1	n	n	n	n	n	n	x
Nc1nn(-c2ccccc2)nc1C(=O)OCc1ccccc1F	x	x	x	x	x	n	x
Cc1noc(C)c1S(=O)(=O)N1CCN(S(=O)(=O)c2ccccc2C#N)CC1	n	n	106.8	n	n	n	n
Cc1cc(NC(=O)CSc2nc3ccccc3cc2C#N)no1	n	n	54.9	n	n	n	n
CCOC(=O)C1CCN(Cc2ccc(OC)c(C)c2OC)CC1	x	n	n	x	x	n	x
CN(C)c1cccc2c(S(=O)(=O)Nc3ccccn3)cccc12	n	n	57.8	x	x	n	n
COc1ccccc1-c1c(C)c(C)nc(N)c1C#N	n	n	n	x	x	n	x
COc1ccc(CNC(=O)CCCN2C(=O)NC3(CCCC3)C2=O)cc1	n	n	58.0	n	n	n	n
O=C1CCCC(O)=C1N=Nc1cccc(C(=O)O)c1	n	n	69.0	n	n	n	n
CN(C(=S)NC(=O)C1(C)CC1(Cl)Cl)c1ccccc1 (centres undefined)	n	n	58.6	x	x	n	n
CCOC(=O)N1CCN(c2cc(NCCC(=O)O)c3c4c(onc24)-c2ccccc2C3=O)CC1	x	n	x	x	x	n	x
CCCN(C)C[C@H]1OCCCC[C@@H](C)Oc2ccc(NC(=O)NC(C)C)cc2C(=O)N([C@H](C)CO)C[C@@H]1C	n	n	x	n	n	x	x
CCCCCC(=O)Nc1cc(N(C)C)nc2ccccc12	n	n	n	x	x	n	x
CC(=O)C1=C(C)OC(N)=C(C#N)C1c1cccc([N+](=O)[O-])c1 (centres undefined)	n	x	n	n	n	n	x
O=C1CCN(Cc2ccccc2)N1	n	n	85.9	n	n	n	n
COc1ccc(C#Cc2ccc([C@@H]3[C@@H](CO)N4CCCCN(C(=O)Nc5ccccc5)C[C@@H]34)cc2)cc1	x	n	x	n	n	x	x
CC(=O)Nc1ccc(N(C(=O)CNC(=O)c2ccco2)C(C(=O)NCC2CCCO2)c2ccccc2)cc1 (centres undefined)	x	x	51.4	n	n	n	n
N=C1/C(=C\c2ccc(Br)o2)C(=O)N=C2SC(CC(=O)N3CCOCC3)=NN12	n	n	93.7	n	n	n	n
CC(=O)c1ccc(NC(=O)COC(=O)c2ccccc2Sc2ccccc2C#N)cc1	n	x	n	n	n	n	x
COc1ccc(/C=C(\C#N)C(=O)N2COCC2(C)C)cc1	n	x	59.4	n	n	n	n
Cc1c(-c2cccc(Cl)c2)nc2ccccc2c1C(=O)OC/C(O)=C(\C#N)c1nc2ccccc2[nH]1	n	n	55.9	n	n	63.2	n
O=C(NCCc1ccccn1)C1CCCN1S(=O)(=O)c1ccc(Cl)cc1 (centres undefined)	n	n	119.4	n	n	n	n
CC(=O)N(/N=C1\Sc2ccccc2C1=O)c1ccccc1C	x	n	56.3	x	x	n	n
O=C(C[C@@H]1CC[C@H]2[C@@H](COC[C@H](O)CN2C(=O)Nc2ccc(Cl)c(Cl)c2)O1)NCc1ccc(F)cc1	n	n	x	n	n	x	x
